The nature of data set [1]: Microsomal stability test, human liver microsome. Format: in vitro ADME. The conditions noted are these: human liver microsomes. Put shortly: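 Human liver microsomes (10 µL at 20 mg/mL) were combined with 330 µL 0.1 M phosphate buffer (3.3 mM MgCl2) and 40 µL of 10 µM test compound, with NADPH in the same buffer. Verapamil was the positive control.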
A general note: Microsomes from liver hold many membrane-bound enzymes, among them those of drug oxidation.

Data set [2] can be described thus: Microsomal stability test, mouse liver microsome. Format: in vitro ADME. The conditions noted are these: MLM and HLM t1/2, vs compound 1.
Data set [3] concerns MIA PaCa-2 cells. The data set is described as follows: 3-day MTT assay in glucose- or galactose-containing medium. The format is cell-based. Put shortly: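 MIA PaCa-2 cells were treated with test compound for 3 days in glucose-containing medium. MTT (3 mg/mL solution) was added for 4 h at 37 °C. Supernatant was removed, formazan was dissolved in DMSO, and absorbance was read at 570 nm. IC50 came from nonlinear regression of log concentration–response curves. Experiments were run at least three times.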
In general terms: Tetrazolium dyes change colour on reduction, which living cells bring about.

For data set [4], the system named is MIA PaCa-2 cells. Description: 7-day MTT growth inhibition assay, MIA PaCa-2. Particulars: for IC50: Homo sapiens, MIA PaCa-2, 168 h; for activity (cytotoxicity in pancreatic cancer cells): 7-day MTT assay. Format: cell-based. The method, boiled down: (§1)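 Cells were seeded in glucose-containing medium (MIA PaCa-2 200 cells/well; BxPC-3 300 cells/well), incubated overnight at 37 °C, 5% CO2, then exposed to test compound or DMSO for 7 days. MTT (3 mg/mL solution) was added for 4 h, formazan dissolved in DMSO, and A570 read. Inhibition = [1 − (At−Ab)/(Ac−Ab)] × 100. IC50 came from nonlinear regression; at least three independent runs.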

The subject of data set [5] is OXPHOS Complex I. Description: NAD+/NADH ratio. Format: cell-based. The conditions noted are these: MIA PaCa-2 cells, NAD/NADH-Glo Assay, 2 days treatment. Put shortly: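 MIA PaCa-2 cells (5 × 10^3/well) were treated the next day for 48 h with test compound in RPMI 1640 + 10% FBS. Cells were PBS-washed and lysed in bicarbonate base buffer with 1% DTAB. For NAD+, lysate was acid-treated (0.4 N HCl); for NADH, lysate was heated directly; both at 60 °C for 15 min, then neutralised with Trizma. After 30 min with Glo detection reagent, luminescence was read. IC50 of the NAD+/NADH ratio came from nonlinear regression.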

For data set [6], the system named is Pan02 cells. Description: Pan02 syngeneic pancreatic cancer model efficacy study. Format: in vivo. Particulars: for tumor growth inhibition: Pan02 syngeneic model. Put shortly: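 Female C57BL/6 mice, 6-10 weeks old, received 5×10^6 Pan02 cells s.c. in the right flank and were randomized (n = 5/group) at ~100 mm3. Dosing was daily for 28 days in 10% DMSO/50% PG/40% saline, or 10% DMSO/60% PG/30% saline for the 15 mg/kg dose. Tumours were measured by caliper twice weekly, V = (length × width²)/2. Body weight was recorded before dosing, then twice weekly.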

The subject of data set [7] is BxPC-3 cells. The data set is described as follows: 7-day MTT growth inhibition assay, BxPC-3. The format is cell-based. Particulars: Homo sapiens, BXPC-3, 168 h, read-out: IC50 in BxPC-3 cells. The method, boiled down: as §1
Data set [8] can be described thus: Pharmacokinetics in CD-1 mice. The conditions noted are these: plasma. Format: in vivo. The method, boiled down: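 CD-1 mice received test compound at 2 mg/kg i.v. or 10 mg/kg p.o., and plasma concentration–time profiles were measured. Parameters came from non-compartmental analysis: AUC(0-tldc) to last detectable concentration and AUC(0-inf) extrapolated to infinity. Terminal half-life used ≥3 terminal-phase points. Bioavailability = (AUCpo × Dose_iv)/(AUCiv × Dose_po) × 100%.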

The mark [9] stands for this setting: read-out: IC50 in MIA PaCa-2 cells.

Where “and” joins values, the source holds several entries; their conditions need not be identical. Identical values can stand only once. Entries after “also recorded” stand apart in the source; their conditions may differ. Like-named read-outs stand apart in the source and are kept apart here.

For `CCOC(=O)[C@@H]1CCCN(S(=O)(=O)c2ccc(S(=O)(=O)N(CC)CC)cc2)C1` [Compound 1], the “HLM t1/2 (human liver microsome half life)” value in data set [1] is 36 s.
`CCN(CC)S(=O)(=O)c1ccc(S(=O)(=O)N2CCC[C@@H](C(=O)NC3COC3)C2)cc1` [Compound 2]: the “improvement of microsomal stability over compound 1” value in data set [2] is on record as “more than 30 fold”.
As to `CCN(CC)S(=O)(=O)c1ccc(S(=O)(=O)N2CCC[C@@H](C(=O)N3CCC(OC)CC3)C2)cc1` [Compound 12, (R)-N,N-Diethyl-4-((3-(4-methoxypiperidine-1-carbonyl)piperidin-1-yl)sulfonyl)benzenesulfonamide], the “activity in glucose-containing medium” value in data set [3] was “inactive”. The “improvement in MIA PaCa-2 cell growth inhibition” value in data set [4] (vs compound 11) amounted to 2 fold.
On to `CCN(CC)S(=O)(=O)c1ccc(S(=O)(=O)N2CCC[C@@H](C(=O)N3CCC(F)(F)CC3)C2)cc1` [Compound 16, (R)-4-((3-(4,4-Difluoropiperidine-1-carbonyl)piperidin-1-yl)sulfonyl)-N,N-diethylbenzenesulfonamide], for which the “NAD+/NADH ratio (IC50, nM) Glucose medium” value (“NAD+/NADH ratio” below) in data set [5] is 23 ± 18.1 nM.
Take `CN(C)S(=O)(=O)c1ccc(S(=O)(=O)N2CCC[C@@H](C(=O)N3CCC(F)(F)CC3)C2)cc1` [Compound 20, (R)-4-((3-(4,4-Difluoropiperidine-1-carbonyl)piperidin-1-yl)sulfonyl)-N,N-dimethylbenzenesulfonamide]: the “NAD+/NADH ratio” value in data set [5] is 34 ± 15 nM. Further, the IC50 in data set [4] (read-out: MIA PaCa-2 IC50) is 118 ± 44 nM.
Regarding `O=C([C@@H]1CCCN(S(=O)(=O)c2ccc(S(=O)(=O)N3CC[C@@H](O)C3)cc2)C1)N1CCC(F)(F)CC1` [Compound 21, (4,4-Difluoropiperidin-1-yl)((R)-1-((4-(((R)-3-hydroxypyrrolidin-1-yl)sulfonyl)phenyl)sulfonyl)piperidin-3-yl)methanone], in data set [5], the “NAD+/NADH ratio” value worked out at 67.5 ± 18.8 nM.
As for `CC(C)S(=O)(=O)c1ccc(S(=O)(=O)N2CCC[C@@H](C(=O)N3CCC(F)(F)CC3)C2)cc1` [Compound 23, (R)-(4,4-Difluoropiperidin-1-yl)(1-((4-(isopropylsulfonyl)phenyl)sulfonyl)piperidin-3-yl)methanone], in data set [6] (Pan02 model, once daily for 28 days, 20 7.5 mg/kg i.p., 21 15 mg/kg i.p., 27 2.5 mg/kg i.p., 23 10 mg/kg p.o.), the tolerability result is given as “well tolerated”. In data set [6] (10 mg/kg p.o. once daily for 28 days, 10 mg/kg), the tumor growth inhibition entry is “significant tumor growth inhibition; also recorded: significant tumor growth delay”. Also, the “NAD+/NADH ratio” value in data set [5] was 3.6 nM and 3.6 ± 3.2 nM. The IC50 in data set [7] was less than 100 nM; in data set [4] (setting [9]), roughly 10 nM. In addition, the “AUC(0-inf)” value in data set [8] (IV 2 mg/kg) is given as 657.0 nM:h; in data set [8] (PO 10 mg/kg), 417.1 nM:h. For the same compound, the “AUC(0-tldc)” value in data set [8] (IV 2 mg/kg) is recorded as 650.0 nM:h; in data set [8] (PO 10 mg/kg) it was 368.1 nM:h.
For the compound `CCC(CC)S(=O)(=O)c1ccc(S(=O)(=O)N2CCC[C@@H](C(=O)N3CCC(F)(F)CC3)C2)cc1` [Compound 25, (R)-(4,4-Difluoropiperidin-1-yl)(1-((4-(pentan-3-ylsulfonyl)phenyl)sulfonyl)piperidin-3-yl)methanone], the 50% inhibitory concentration (IC50) in data set [7] was less than 100 nM; in data set [4] (setting [9]) it was roughly 10 nM.
As for `O=C([C@@H]1CCCN(S(=O)(=O)c2ccc(S(=O)(=O)C3CCC3)cc2)C1)N1CCC(F)(F)CC1` [Compound 27, (R)-(1-((4-(Cyclobutylsulfonyl)phenyl)sulfonyl)piperidin-3-yl)(4,4-difluoropiperidin-1-yl)methanone], the tumor growth inhibition result in data set [6] (2.5 mg/kg i.p. once daily for 28 days) is listed as “significant tumor growth inhibition”. In data set [5], the “NAD+/NADH ratio” value is 3.2 ± 1.3 nM. Also, the IC50 is less than 100 nM in data set [7] and roughly 10 nM in data set [4] (setting [9]).
As to `CP(C)(=O)c1ccc(S(=O)(=O)N2CCC[C@@H](C(=O)N3CCC(F)(F)CC3)C2)cc1` [Compound 30, (R)-(4,4-Difluoropiperidin-1-yl)(1-((4-(dimethylphosphoryl)phenyl)sulfonyl)piperidin-3-yl)methanone], the “activity (cytotoxicity in pancreatic cancer cells)” value in data set [4] is given as “complete loss of activity”.
For `CCP(=O)(CC)c1ccc(S(=O)(=O)N2CCC[C@@H](C(=O)N3CCC(F)(F)CC3)C2)cc1` [Compound 31, (R)-(1-((4-(diethylphosphoryl)phenyl)sulfonyl)piperidin-3-yl)(4,4-difluoropiperidin-1-yl)methanone], the “activity (cytotoxicity in pancreatic cancer cells)” value in data set [4] was “complete loss of activity”.

For orientation: IC50 means the concentration that inhibits the measured activity by half.

The values are drawn from paper PMC9165018 (Journal of medicinal chemistry, 2022).
